ERAP1 inh = inhibitors of human ERAP1 aminopeptidase; Q9NZ08; recombinant ERAP1, Leu-AMC fluorescence, 60 min; inhibition, % at 10.7 µM; actives 0.15% (n = 340,000);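 active means mean replicate inhibition of at least 30%, or all replicates individually reaching that 30% level; inactive means mean below 30% and not every replicate reaching it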;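 further: 0% = neutral control wells and 100% = L-leucinethiol positive control wells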
Target sequence (Q9NZ08 whole entry, looked up): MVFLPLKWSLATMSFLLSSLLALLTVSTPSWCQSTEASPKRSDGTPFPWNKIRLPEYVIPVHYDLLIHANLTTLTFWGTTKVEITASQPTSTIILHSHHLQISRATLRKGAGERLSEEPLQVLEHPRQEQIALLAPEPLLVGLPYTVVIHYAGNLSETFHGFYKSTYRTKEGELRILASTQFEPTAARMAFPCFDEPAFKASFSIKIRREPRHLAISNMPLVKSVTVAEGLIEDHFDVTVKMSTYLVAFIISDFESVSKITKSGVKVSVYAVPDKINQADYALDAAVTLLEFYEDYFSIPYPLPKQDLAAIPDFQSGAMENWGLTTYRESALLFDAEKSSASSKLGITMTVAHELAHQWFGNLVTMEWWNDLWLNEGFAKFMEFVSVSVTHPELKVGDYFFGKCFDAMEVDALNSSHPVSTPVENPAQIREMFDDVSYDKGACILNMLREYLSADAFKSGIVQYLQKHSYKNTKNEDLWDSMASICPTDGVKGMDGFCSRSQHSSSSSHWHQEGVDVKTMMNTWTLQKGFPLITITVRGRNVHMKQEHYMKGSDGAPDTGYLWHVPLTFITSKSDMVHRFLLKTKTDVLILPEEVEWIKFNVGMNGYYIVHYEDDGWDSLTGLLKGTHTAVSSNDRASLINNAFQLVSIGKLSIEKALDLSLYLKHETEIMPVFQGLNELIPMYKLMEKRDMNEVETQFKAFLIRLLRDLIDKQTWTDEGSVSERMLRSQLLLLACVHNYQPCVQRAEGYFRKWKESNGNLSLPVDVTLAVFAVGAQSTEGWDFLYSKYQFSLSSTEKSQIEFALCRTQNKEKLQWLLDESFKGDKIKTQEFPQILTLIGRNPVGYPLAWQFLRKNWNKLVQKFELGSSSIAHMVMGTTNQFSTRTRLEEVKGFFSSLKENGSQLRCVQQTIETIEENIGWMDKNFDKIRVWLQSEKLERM
FGF22 binding-1 = shifts melting point of recombinant human FGF22. Q9HCT0. recombinant FGF22 thermal shift, SYPRO orange fluorescence; percent of sucrose octasulfate shift, DMSO zero. activity (Tm shift, normalised), % at 9.99 µM. actives 1.5% (n = 340,000). AID 651658;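 active means mean Tm shift, scaled 0 neutral to 100 positive control, at about 1.3% or above, every replicate too, limit read from the data; inconclusive means no clear call, values can overlap the other calls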
E-sel inducer = induces E-selectin expression in human endothelial cells | P16581 | HUVEC E-selectin immunofluorescence imaging; normalized: neutral wells 0, TNF-alpha wells 100 | activation, % at 7.58 µM | actives 0.37% (n = 260,000);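 active means mean E-selectin-positive cell signal at least 10% of the positive control, reached in at least 60% of replicates, without over 20% cell loss; inconclusive means no rule given, readout overlaps actives, possibly toxicity-flagged; inactive means the rest, including those meeting only one limit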
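Read-out basis: % PE-positive cells; Test system: HUVEC primary endothelial cells; Technique: immunofluorescence imaging; Dosing: single-point compound dose.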
F508del corr = correctors of CFTR F508del function in bronchial epithelial cells; CFBE cells, YFP halide quenching; stimulated with forskolin plus potentiator P3; % fluorescence drop versus neutral controls; actives 0.36% (n = 350,000); activity (quench increase), % at 7.58 µM;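 active means mean added fluorescence quench of at least 8% versus neutral control, with both replicates also reaching 8%; inconclusive means only one of the mean or replicate conditions met; inactive means mean below 8% and not both replicates reaching 8%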;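 further: cells transiently co-express mutant CFTR-F508del with the halide-sensitive YFP; corrector assay measuring rescue of mutant channel to the surface after 24 h compound exposure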
DENV2 CPE rescue = DENV2-induced cell death inhibition. DENV2-infected cells, cytopathic effect rescue, plate reader. CPE inhibition, % at 9.99 µM. actives 1.7% (n = 350,000); in the data active means CPE inhibition above about 20%, passing the limit was not always enough; inconclusive means no clear call, values can overlap the other calls; tested in BHK-21 cells;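 further: 0% = median of neutral control wells and 100% = median of positive control wells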
FGF22 binding-2 = binds human FGF22 shifting its melting temperature | shares compounds with FGF22 binding-1 | recombinant FGF22 thermal shift, SYPRO orange fluorescence | thermal shift activity, °C (ΔTm) at 38 µM | actives 2% (n = 1,000) | AID 720646;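 active means fitted rise in melting shift crosses a set limit at or below the top valid dose tested; inconclusive means flat fit at mid-level activity, or a poor quality fit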
SYPRO no-protein = shows thermal shift signal without protein, FGF22 counter-screen. AC50, µM (titrated, usually from 38 µM). compound-only SYPRO orange thermal shift counter-screen, no protein. AID 743019. shares compounds with FGF22 binding-1. actives 2% (n = 1,000);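 active means rising signal whose fitted curve reaches the 0.54 level within the top valid dose, showing a melting point, actives reach about 13 µM in these data; inactive means the rest, including activity in the opposite direction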; further: value is where the raw curve crosses a fixed level and not half-maximal
Starred values were filed as active, the others as inactive; i = inactive; ? = inconclusive; . = no result shown; [ ] = dose if it differs, or a comment. Only some compounds are listed: those with a hit (about 3.7% of all), similar ones and a draw of the others.

SMILES	ERAP1 inh	FGF22 binding-1	E-sel inducer	F508del corr	DENV2 CPE rescue	FGF22 binding-2	SYPRO no-protein
C[C@@H]1CN([C@@H](C)CO)C(=O)c2ccccc2-c2ccccc2CO[C@@H]1CN(C)Cc1ccccc1C(F)(F)F	-3.3	-0.3	-0.1	-1.4	-2.7	.	.
Cc1ccccc1C(=O)NCC(=O)OC(C)C(=O)Nc1cccc(S(=O)(=O)N2CCOCC2)c1 (stereo unspecified)	0.0	1.5*	1.2	1.0	3.5	0.088	i
O=C(N/N=C/c1c[nH]c2ccccc12)c1ccc2c(c1)OCCO2	1.3	1.6*	0.0	1.4	-4.2	0.013	i
CN(Cc1ccccc1)C(=O)c1[nH]cnc1C(=O)NC1CCN(C(=O)OC(C)(C)C)CC1	-3.8	2.5*	0.0	-2.4	-2.3	0.144	i
O=c1c2ccccc2[nH]c2ccc(F)cc12	-11.9	1.5*	.	.	-10.3	-0.051	i
O=C(NC1CCCCC1)N[C@@H]1CC[C@H](CC(=O)N2CCOCC2)O[C@@H]1CO	2.4	0.0	-0.1	1.3	-0.9	.	.
C/C(=N\NC(=O)c1cccc(S(=O)(=O)N2CCOCC2)c1)c1ccc(OC(F)F)cc1	-5.3	1.6*	0.1	1.2	8.7	0.04	i
C[C@@H]1CCCCO[C@@H](CN(C)C(=O)Cc2ccccc2)[C@@H](C)CN([C@@H](C)CO)C(=O)c2cc(NC(=O)C3CCCCC3)ccc2O1	.	0.0	-0.2	-0.5	1.1	.	.
C/C=C/c1ccc(C2[C@H]3CNC[C@@H]2N3S(=O)(=O)c2cccc(OC)c2)cc1 (stereo partly specified)	-0.4	.	0.1	1.1	11.6	.	.
Cc1cc(C)n2nc(C(=O)Nc3cccc(S(=O)(=O)N4CCCC4)c3)nc2n1	-1.2	0.2	0.0	3.1	-1.2	.	.
CNC[C@H]1Oc2cc(C#CC3(O)CCCC3)ccc2S(=O)(=O)N([C@@H](C)CO)C[C@H]1C	0.7	0.1	1.0	2.2	-2.9	.	.
C[C@H](CO)N1C[C@H](C)[C@@H](CN(C)S(=O)(=O)c2cccs2)Oc2c(NC(=O)c3ccncc3)cccc2C1=O	3.0	0.6	-9.2	2.2	1.0	.	.
COc1ccc(NC(=O)N(C)C[C@@H]2Oc3ccc(NC(=O)Cc4ccccc4)cc3C(=O)N([C@H](C)CO)C[C@H]2C)cc1	-1.5	1.5*	0.0	0.9	-3.8	0.097[42 µM]	i
COc1ccc(NC(=O)N(C)C[C@H]2Oc3ccc(NS(=O)(=O)c4ccc(Cl)cc4)cc3C(=O)N([C@H](C)CO)C[C@H]2C)cc1	1.5	1.4*	0.0	0.9	14.2	-0.034[42 µM]	i
O=C(N/N=C/c1c(O)ccc2ccccc12)c1[nH]ncc1Br	-3.3	1.3*	.	.	4.8	-0.32	i
C[C@@H]1CN([C@H](C)CO)C(=O)c2cc(NC(=O)c3ccncc3)ccc2O[C@H]1CN(C)C(=O)NC1CCCCC1	0.0	0.1	.	0.4	-8.7	.	.
COc1cccc(NC(=O)N(C)C[C@@H]2Oc3cc(-c4ccccc4F)ccc3S(=O)(=O)N([C@@H](C)CO)C[C@@H]2C)c1	7.9	2.1*	.	2.2	.	-0.219	i
CC(C)(C)[S@](=O)N1Cc2cc(C(=O)NC3CCCCC3)nc(-c3cccc(Br)c3)c2[C@@H]1CCO	2.2	-0.2	1.0	.	-2.4	.	.
O=C(C(=O)N1CCN(C/C=C/c2ccccc2)CC1)c1ccccc1	.	14.8*	-6.8	2.3	4.9	0.073	i
O=C(C1CCC1)N1CCN(c2ccc(C(F)(F)F)cc2[N+](=O)[O-])CC1	-0.2	0.0	0.0	-1.7	.	.	.
COc1ccc(NC(=O)N(C)C[C@@H]2OCc3cn(nn3)CCCC(=O)N([C@@H](C)CO)C[C@@H]2C)cc1	.	.	0.2	3.3	.	.	.
Cc1ccc(NC(=O)c2ccccc2)cc1-n1cnnn1	3.4	0.4	.	3.2	4.3	.	.
COc1ccc(Nc2nnc(-c3ccc(C)cc3)c3ccccc23)cc1C(=O)N1CCCCC1	-2.0	-0.1	1.0	.	0.1	.	.
COc1ccccc1S(=O)(=O)N(C)C[C@@H]1Oc2cc(C#CCC(C)C)ccc2S(=O)(=O)N([C@@H](C)CO)C[C@H]1C	3.4	20.6*	.	2.1	-2.1	-1.1[42 µM]	i
C[C@@H]1CN([C@H](C)CO)S(=O)(=O)c2ccc(C#CC3CC3)cc2O[C@@H]1CN(C)Cc1ccncc1	-0.2	-0.2	0.4	5.6	-9.3	.	.
SMILES	ERAP1 inh	FGF22 binding-1	E-sel inducer	F508del corr	DENV2 CPE rescue	FGF22 binding-2	SYPRO no-protein
CCS(=O)(=O)N1CCC2(CC1)CN(C(=O)c1ccc(F)cc1)[C@H](CO)c1c2c2ccc(OC)cc2n1C	0.1	-0.2	0.0	2.8	3.4	.	.
C[C@@H]1CN([C@@H](C)CO)C(=O)Cc2cc(NS(=O)(=O)c3cn(C)cn3)ccc2O[C@@H]1CN(C)S(=O)(=O)c1ccccc1	-0.7	0.0	-0.3	-1.5	1.0	.	.
CO[C@@H]1CN(C)C(=O)c2ccc(NC(=O)C3CCC3)cc2OC[C@@H](C)N(Cc2cccnc2)C[C@@H]1C	-1.3	-0.5	0.0	-3.1	5.8	.	.
CC(C)C[C@@H]1O[C@H](CCc2ccccc2)CC2=C1C(=O)OC(C)(C)O2	.	0.1	-0.1	1.0	-14.8	.	.
CCc1ccc2nc(N)sc2c1	3.0	2.4*	.	-0.4	-8.3	-0.067	i
C/C=C/c1ccc([C@H]2[C@@H](CO)N(C(C)=O)C23CN(C(=O)c2ccc(F)cc2)C3)cc1	1.4	1.4*	0.5	-0.6	-5.2	-0.221	i
CCc1nnc(NS(=O)(=O)c2ccc(Nc3ccc([N+](=O)[O-])c4nonc34)cc2)s1	19.3	2.0*	.	3.9	13.6	0.195	i
Cc1noc(C)c1NC(=O)N(C)C[C@@H]1Oc2ccc(NC(=O)Nc3cccc4ccccc34)cc2C(=O)N([C@H](C)CO)C[C@H]1C	0.3	-0.3	-0.1	-0.8	7.1	.	.
